pIC50: −log10 of the molar value. Activity calls are given as the source filed them. No cut-off for these calls is given here.
Columns and labels:
[1] = tested on: A-375; assay: Cytotoxicity in human A375 cells assessed as reduction in cell viability incubated for 48 hrs by MTT assay; format: functional, cell-based; settings: Homo sapiens, A-375, 48 h; read-out: IC50
How it was run: (§1)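 MTT viability assay on A375 melanoma, A549 lung adenocarcinoma and WI-38 normal lung fibroblast cells after 24 and 48 h treatment. IC50 values are in µM, expressed as mean ± SD.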

[2] = tested on: A549; assay: Cytotoxicity in human A549 cells assessed as reduction in cell viability incubated for 48 hrs by MTT assay; format: functional, cell-based; settings: Homo sapiens, A549, 48 h; read-out: IC50; how it was run: as §1
[3] = tested on: A549; assay: Cytotoxicity in human A549 cells assessed as reduction in cell proliferation at 0.001 to 100 uM incubated for 24 to 48 hrs by BrdU incorporation assay; format: functional, cell-based
How it was run: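 BrdU incorporation assay read colorimetrically. Absorbance of the developed colour is proportional to the BrdU incorporated into cells, taken as a measure of proliferation.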

[4] = Antioxidant activity assessed as DPPH radical scavenging activity at 1 to 1000 ug/ml incubated for 30 mins by spectrophotometry; format: functional
[5] = Antioxidant activity assessed as hydroxyl radical scavenging activity at 1 to 1000 ug/ml incubated for 1 hr; format: functional
[6] = tested on: A549; assay: Induction of intracellular ROS generation in human A549 cells by DCFDA dye based fluorescence assay relative to control; format: functional, cell-based
How it was run: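 Intracellular ROS in A549 cells was measured with the DCFDA probe over 1-100 µM, with paclitaxel as positive control. Readout is fold change in fluorescence intensity relative to untreated control.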

[7] = tested on: A549; assay: Induction of morphological changes in human A549 cells assessed as change in shape of cells from spindle to spherical at 1 uM by atomic force microscopy; format: functional, cell-based
[8] = tested on: A549; assay: Induction of morphological changes in human A549 cells assessed as induction of membrane breakage, blebbing and leakage of intracellular components at 1 uM by atomic force microscopy; format: functional, cell-based
[9] = tested on: A-375; assay: Induction of morphological changes in human A375 cells assessed as change in shape of cells from spindle to spherical at 1 uM by atomic force microscopy; format: functional, cell-based
[10] = tested on: A-375; assay: Induction of morphological changes in human A375 cells assessed as induction of membrane breakage, blebbing and leakage of intracellular components at 1 uM by atomic force microscopy; format: functional, cell-based
[11] = tested on: A549; assay: Induction of apoptosis in human A549 cells at 1 uM by APOP assay; format: functional, cell-based
How it was run: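 APOPercentage dye uptake in treated A549 cells, which stain purple-red in early apoptosis when phosphatidylserine is translocated. Accumulated dye was then quantified against unstained untreated controls.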

[12] = tested on: A-375; assay: Induction of apoptosis in human A375 cells at 1 uM by APOP assay; format: functional, cell-based
[13] = tested on: A549; assay: Induction of apoptosis in human A549 cells assessed as induction of nuclear changes with DNA fragmentation at 1 uM by Hoechst 33342 nuclear staining based assay; format: functional, cell-based
How it was run: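 Hoechst 33342 nuclear staining of treated A549 or A375 cells. Nuclear condensation and fragmentation were examined by fluorescence microscopy against untreated control.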

[14] = tested on: A549; assay: Antimetastatic activity in human A549 cells assessed as reduction in cell invasion at 10 nM by crystal violet staining based transwell chamber assay; format: functional
How it was run: (§2)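 Invasion was measured in a transwell chamber, with cells moving across Matrigel toward the lower chamber. Invaded cells were imaged and quantified against untreated control.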

[15] = tested on: A-375; assay: Antimetastatic activity in human A375 cells assessed as reduction in cell invasion at 10 nM by crystal violet staining based transwell chamber assay; format: functional; how it was run: as §2
[16] = tested on: A549; assay: Antimetastatic activity in human A549 cells assessed as reduction in cell migration at 10 nM by crystal violet staining based transwell chamber assay; format: functional
How it was run: (§3)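 Transwell chamber migration assay. Cells migrating to the lower side were imaged and quantified against untreated control.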

[17] = tested on: A-375; assay: Antimetastatic activity in human A375 cells assessed as reduction in cell migration at 10 nM by crystal violet staining based transwell chamber assay; format: functional; how it was run: as §3
[18] = tested on: A549; assay: Antimetastatic activity in human A549 cells assessed as inhibition of cell migration rate at 1 nM incubated up to 24 hrs by scratch wound healing assay; format: functional, cell-based
How it was run: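 Scratch wound healing assay. The cell-free zone was followed over time up to 24 h, with untreated control wells as reference. Closure was quantified as migration rate.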

[19] = tested on: A549; assay: Inhibition of colony formation in human A549 cells at 1 nM by crystal violet staining based assay; format: functional, cell-based
[20] = tested on: A549; assay: Induction of cell cycle arrest in human A549 cells assessed as accumulation at G0/G1 phase at 10 nM by propodium iodide staining based flow cytometric analysis (reference value: 68%); format: functional
How it was run: (§4)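 DNA was stained with propidium iodide and analysed by flow cytometry. Histograms give the fraction of cells in G0/G1, S and G2/M phases.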

[21] = tested on: A549; assay: Induction of cell cycle arrest in human A549 cells assessed as accumulation at G2/M phase at 10 nM by propodium iodide staining based flow cytometric analysis (reference value: 7%); format: functional; how it was run: as §4
[22] = tested on: A549; assay: Induction of mitochondrial membrane potential changes in human A549 cells at 1 uM by JC1 staining based fluorimetry; format: functional, cell-based
How it was run: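 Mitochondrial membrane potential was assessed with the ratiometric dye JC1. Depolarization appears as lower red and higher green fluorescence, and the red/green intensity ratio was quantified.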

[23] = tested on: A549; assay: Induction of apoptosis in human A549 cells assessed as increase in caspase-9 levels at 1 uM incubated for 12 hrs by spectrofluorometry; format: functional, cell-based
[24] = tested on: A-375; assay: Induction of apoptosis in human A375 cells assessed as increase in caspase-3 levels at 1 uM incubated for 12 hrs by spectrofluorometry; format: functional, cell-based
[25] = tested on: A-375; assay: Induction of apoptosis in human A375 cells assessed as increase in caspase-8 levels at 1 uM incubated for 12 hrs by spectrofluorometry; format: functional, cell-based
[26] = tested on: A549; assay: Induction of apoptosis in human A549 cells assessed as increase in caspase-2 levels at 1 uM incubated for 12 hrs by spectrofluorometry; format: functional, cell-based
[27] = tested on: A549; assay: Induction of DNA damage in human A549 cells after 4 hrs by Raman spectral imaging analysis; format: functional, cell-based
[28] = tested on: A549; assay: Induction of apoptosis in human A549 cells assessed as cytochrome-c release after 3 to 4 hrs by Raman spectral imaging analysis; format: functional, cell-based
[29] = tested on: A-375; assay: Induction of apoptosis in human A375 cells assessed as cytochrome-c release after 6 to 8 hrs by Raman spectral imaging analysis; format: functional, cell-based
[30] = tested on: A549; assay: Induction of DNA damage in human A549 cells by SERS spectral analysis; format: functional, cell-based
[31] = tested on: A-375; assay: Induction of DNA fragmentation in human A375 cells after 3 hrs by chemometec-DNA fragmentation assay relative to control; format: functional, cell-based
[32] = tested on: A549; assay: Induction of GSH depletion in human A549 cells by fluorimetry; format: functional, cell-based
[33] = tested on: A-375; assay: Induction of apoptosis in human A375 cells assessed as cytochrome-c release after 4 to 12 hrs by spectrophotometry; format: functional, cell-based
[34] = tested on: A549; assay: Induction of apoptosis related protein expression in human A549 cells assessed as increase in TNFalpha/beta expression at 20 uM incubated for 12 hrs by apoptosis antibody array; format: functional, cell-based
[35] = tested on: A549; assay: Induction of apoptosis related protein expression in human A549 cells assessed as increase in HSP60 expression at 20 uM incubated for 12 hrs by apoptosis antibody array; format: functional, cell-based
[36] = tested on: A549; assay: Induction of apoptosis related protein expression in human A549 cells assessed as increase in p53 expression at 20 uM incubated for 12 hrs by apoptosis antibody array; format: functional, cell-based

COc1cc(C2Oc3cc(-c4cc(=O)c5c(O)cc(O)cc5o4)ccc3OC2/C=C2\C(=O)ON=C2c2ccc(Cl)cc2)ccc1O (stereo unspecified)
pIC50 [1]: 6.03 | pIC50 [2]: 5.92 | Activity [3]: Active | Activity [4]: inactive | Activity [5]: Dose-dependent effect | Activity [6]: Dose-dependent effect | Activity [7]: Active | Activity [8]: Active | Activity [9]: Active | Activity [10]: Active | Activity [11]: Active | Activity [12]: Active | Activity [13]: Active | Activity [14]: Active | Activity [15]: Active | Activity [16]: Active | Activity [17]: Active | Activity [18]: Active | inhibition [19]: Active | Activity [20]: 31% | Activity [21]: 29% | Activity [22]: Active | Activity [23]: Active | Activity [24]: Active | Activity [25]: inactive | Activity [26]: Active | Activity [27]: Active | Activity [28]: Active | Activity [29]: Active | Activity [30]: Active | Activity [31]: Active | Activity [32]: Active | Activity [33]: Active | Activity [34]: Active | Activity [35]: Active | Activity [36]: Active

Reference: ChEMBL document CHEMBL4334468, “Exploring Mitochondria-Mediated Intrinsic Apoptosis by New Phytochemical Entities: An Explicit Observation of Cytochrome c Dynamics on Lung and Melanoma Cancer Cells” (J Med Chem, 2019)
